Experimental data pooled from the literature.
Protocols differ between the studies behind these lines. pIC50: −log10 of the molar value.
Sialidase-2: Sialidase-2 (Homo sapiens, UniProt Q9Y3R4)
ACHE: Acetylcholinesterase (ACHE, Homo sapiens, UniProt P22303)
FABP4: Fatty acid-binding protein, adipocyte (FABP4, Homo sapiens, UniProt P15090)
DPP4: Dipeptidyl peptidase 4 (DPP4, Homo sapiens, UniProt P27487)

Compound	target	test	system	setting	pIC50
CC(C)CCC(=O)N[C@H]1[C@H]([C@H](O)[C@H](O)CO)OC(C(=O)O)=C[C@@H]1O	Sialidase-2	enzyme activity, inhibitor	–	–	5.00
CCc1ccccc1C=Nc1ccc(SCc2cc(=O)c(O)co2)cc1	ACHE	enzyme activity, inhibitor, Ellman	–	–	5.27
O=C(O)C(F)(F)C(F)(F)C(F)(F)C(F)(F)C(F)(F)C(F)(F)F	FABP4	ligand displacement, fluorescence	–	pH 7.5	4.96
CC(C)C[C@H](NC(=O)[C@H](CO)NC(=O)[C@@H](NC(=O)[C@@H]1CCCN1C(=O)[C@@H](N)CCCCN)C(C)C)C(=O)N[C@@H](CO)C(=O)N[C@@H](Cc1ccc(O)cc1)C(=O)N[C@@H](CCCNC(=N)N)C(=O)NCC(=O)NCC(=O)N[C@H](CC(C)C)C(=O)NCC(=O)N[C@H](C)C(=O)N[C@H](CO)C(=O)N[C@H](Cc1c[nH]c2ccccc12)C(=O)N[C@H](Cc1c[nH]cn1)C(=O)N[C@H](CCCNC(=N)N)C(=O)N[C@@H](Cc1ccc2ccccc2c1)C(=O)N[C@@H](CCCNC(=N)N)C(=O)N[C@@H](CCCNC(=N)N)C(N)=O	C-X-C chemokine receptor type 4 (CXCR4, Homo sapiens, UniProt P61073)	ligand displacement in cells, fluorescence	–	–	6.12
COc1cc(-c2nc3ccccc3s2)cc(NC(C)=O)c1OCC(=O)N[C@H](Cc1ccccc1)C(=O)O	ACHE	enzyme activity, inhibitor, Ellman	–	–	< 3.61
O=c1cc(CSc2ccc(N=Cc3ccc(C(F)(F)F)cc3)cc2)occ1O	ACHE	enzyme activity, inhibitor, Ellman	–	–	4.88
O=c1cc(-c2ccc(O)c(O)c2)oc2cc(O)cc(O)c12	DPP4	enzyme activity, inhibitor, fluorescence	–	–	4.32
CC[C@@H](C)[C@H](NC(=O)COc1c(NC(C)=O)cc(-c2nc3ccccc3s2)cc1OC)C(=O)OC	ACHE	enzyme activity, inhibitor, Ellman	–	–	< 3.59
CCN[C@H]1[C@H]([C@H](O)[C@H](O)CO)OC(C(=O)O)=C[C@@H]1O	Sialidase-2	enzyme activity, inhibitor	–	–	< 3.30
COc1cc(-c2nc3ccccc3s2)cc(NC(C)=O)c1OCC(=O)NCC(=O)O	ACHE	enzyme activity, inhibitor, Ellman	–	–	< 3.53
NS(=O)(=O)C(F)(F)C(F)(F)C(F)(F)C(F)(F)C(F)(F)C(F)(F)C(F)(F)C(F)(F)F	FABP4	ligand displacement, fluorescence	–	pH 7.5	4.77
O=c1cc(CSc2ccc(N=Cc3ccccc3Cl)cc2)occ1O	ACHE	enzyme activity, inhibitor, Ellman	–	–	5.63
CC(=O)N(C)[C@H]1[C@H]([C@H](O)[C@H](O)CO)OC(C(=O)O)=C[C@@H]1O	Sialidase-2	enzyme activity, inhibitor	–	–	< 3.30
COc1ccccc1C=Nc1ccc(SCc2cc(=O)c(O)co2)cc1	ACHE	enzyme activity, inhibitor, Ellman	–	–	5.21
C=CCc1ccc(O)c(-c2cc(CC=C)ccc2O)c1	DPP4	enzyme activity, inhibitor, fluorescence	–	–	< 4.00
COC(=O)[C@H](C)NC(=O)COc1c(NC(C)=O)cc(-c2nc3ccccc3s2)cc1OC	ACHE	enzyme activity, inhibitor, Ellman	–	–	< 3.55
COc1ccc(CCCCC(=O)C(F)(F)C(F)(F)F)cc1	Phospholipase A2 group V (PLA2G5, Homo sapiens, UniProt P39877)	enzyme activity, inhibitor	–	–	4.35
O=C(O)C(F)(F)C(F)(F)C(F)(F)C(F)(F)C(F)(F)C(F)(F)C(F)(F)C(F)(F)C(F)(F)C(F)(F)C(F)(F)F	Sterol carrier protein 2 (Homo sapiens, UniProt P22307)	ligand displacement, fluorescence	–	–	5.63
Cc1ccc(C=Nc2ccc(SCc3cc(=O)c(O)co3)cc2)cc1	ACHE	enzyme activity, inhibitor, Ellman	–	–	5.19
CC(=O)c1c(C)c2cnc(Nc3ccc(C4CCN(CCS(C)(=O)=O)CC4)cn3)nc2n(C2CCCC2)c1=O	Cytochrome P450 2C9 (CYP2C9, Homo sapiens, UniProt P11712)	enzyme activity, inhibitor	human, liver microsomes	–	< 5.00
CC(C)CNC(=O)N[C@H]1[C@H]([C@H](O)[C@H](O)CO)OC(C(=O)O)=C[C@@H]1O	Sialidase-2	enzyme activity, inhibitor	–	–	4.52
O=c1cc(CSc2ccc(N=Cc3ccccc3[N+](=O)[O-])cc2)occ1O	ACHE	enzyme activity, inhibitor, Ellman	–	–	5.29
CC(C)(C)NC(=O)N[C@H]1[C@H]([C@H](O)[C@H](O)CO)OC(C(=O)O)=C[C@@H]1O	Sialidase-2	enzyme activity, inhibitor	–	–	< 3.30
O=c1cc(CSc2ccc(N=Cc3ccccc3)cc2)occ1O	ACHE	enzyme activity, inhibitor, Ellman	–	–	5.08
CCCCCC(=O)N(C)[C@H]1[C@H]([C@H](O)[C@H](O)CO)OC(C(=O)O)=C[C@@H]1O	Sialidase-2	enzyme activity, inhibitor	–	–	3.85
O=C(O)C(F)(F)C(F)(F)C(F)(F)C(F)(F)C(F)(F)F	FABP4	ligand displacement, fluorescence	–	pH 7.5	3.68
CC(C)CCN[C@H]1[C@H]([C@H](O)[C@H](O)CO)OC(C(=O)O)=C[C@@H]1O	Sialidase-2	enzyme activity, inhibitor	–	–	4.15
CCOC(=O)c1ccc(OC(=O)CCCCCN=C(N)N)cc1	Kallikrein-13 (Homo sapiens, UniProt Q9UKR3)	enzyme activity, inhibitor	–	–	4.91
CCCCNC(=O)N[C@H]1[C@H]([C@H](O)[C@H](O)CO)OC(C(=O)O)=C[C@@H]1O	Sialidase-2	enzyme activity, inhibitor	–	–	3.42
COc1ccc(C=Nc2ccc(SCc3cc(=O)c(O)co3)cc2)cc1	ACHE	enzyme activity, inhibitor, Ellman	–	–	4.69
